In ChEMBL document CHEMBL1129688, “ATP-citrate lyase as a target for hypolipidemic intervention. Design and synthesis of 2-substituted butanedioic acids as novel, potent inhibitors of the enzyme” (J Med Chem, 1996):
pKi: −log10 of the molar value.

Experiments:
HepG2 [1] = assay: Percent control of ATP levels in human hepatoma cell line, HepG2 at 100 uM concentration; format: functional
How it was run: (§1)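 Serum-starved HepG2 cells (grown to 80–90% confluence in DMEM/10% FCS, then overnight without serum) were exposed to vehicle or compound at the stated final concentration for 2.5 h. Cellular ATP was then measured as a toxicity check and expressed as % of vehicle control.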

HepG2 [2] = assay: Percent reduction of fatty acid synthesis in human hepatoma cell line HepG2 at 100 uM concentration; format: functional; design: scale not given: the % may be the effect or the level left
How it was run: (§2)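 HepG2 cells were grown in DMEM with Hepes, bicarbonate, glutamine and 10% FCS to 80–90% confluence, then kept overnight serum-free. Vehicle or compound was added at the stated final concentration for 2.5 h. ³H2O (71 μCi/mmol) was present for the final 90 min. Synthesis rates came from ³H incorporated into cellular cholesterol or fatty acids, relative to vehicle control.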

HepG2 [3] = assay: Percent control of ATP levels in human hepatoma cell line, HepG2 at 1000 uM concentration; format: functional; how it was run: as §1
HepG2 [4] = assay: Percent reduction of cholesterol synthesis in human hepatoma cell line HepG2 at 1000 uM concentration; format: functional; how it was run: as §2
HepG2 [5] = assay: Percent reduction of fatty acid synthesis in human hepatoma cell line HepG2 at 1000 uM concentration; format: functional; how it was run: as §2
HepG2 [6] = assay: Percent reduction of cholesterol synthesis in human hepatoma cell line, HepG2 at 100 uM concentration; format: functional; design: scale not given: the % may be the effect or the level left; how it was run: as §2
HepG2 [7] = assay: Percent reduction of fatty acid synthesis in human hepatoma cell line HepG2 at 300 uM concentration; format: functional; design: scale not given: the % may be the effect or the level left; how it was run: as §2
HepG2 [8] = assay: Percent reduction of cholesterol synthesis in human hepatoma cell line HepG2 at 300 uM concentration; format: functional; design: scale not given: the % may be the effect or the level left; how it was run: as §2
HepG2 [9] = assay: Percent control of ATP levels in human hepatoma cell line HepG2 at 1000 uM concentration; format: functional; how it was run: as §1
HepG2 [10] = assay: Percent control of ATP levels in human hepatoma cell line HepG2 at 100 uM concentration; format: functional; how it was run: as §1
HepG2 [11] = assay: Percent control of ATP levels in human hepatoma cell line HepG2 at 300 uM concentration; format: functional; how it was run: as §1
HepG2 [12] = assay: Percent control of ATP levels in human hepatoma cell line HepG2 at […] uM concentration; format: functional
HepG2 [13] = assay: Percent reduction of cholesterol synthesis in human hepatoma cell line HepG2 at 20 uM concentration; format: functional; design: scale not given: the % may be the effect or the level left; how it was run: as §2
HepG2 [14] = assay: Percent reduction of fatty acid synthesis in human hepatoma cell line HepG2 at 20 uM concentration; format: functional; design: scale not given: the % may be the effect or the level left; how it was run: as §2
HepG2 [15] = assay: Percent control of ATP levels in human hepatoma cell line HepG2 at 20 uM concentration; format: functional; how it was run: as §1
ATP-citrate synthase = target: T1, ATP-citrate synthase (Rattus norvegicus, UniProt P16638); assay: Inhibition of recombinant ATP-Citrate Lyase activity as […] dehydrogenase catalyzed reduction of oxaloacetate by NADH; settings: in the assay text read “purified rat ATP-Citrate Lyase” for “recombinant ATP-Citrate Lyase”
T1 sequence (P16638 whole entry): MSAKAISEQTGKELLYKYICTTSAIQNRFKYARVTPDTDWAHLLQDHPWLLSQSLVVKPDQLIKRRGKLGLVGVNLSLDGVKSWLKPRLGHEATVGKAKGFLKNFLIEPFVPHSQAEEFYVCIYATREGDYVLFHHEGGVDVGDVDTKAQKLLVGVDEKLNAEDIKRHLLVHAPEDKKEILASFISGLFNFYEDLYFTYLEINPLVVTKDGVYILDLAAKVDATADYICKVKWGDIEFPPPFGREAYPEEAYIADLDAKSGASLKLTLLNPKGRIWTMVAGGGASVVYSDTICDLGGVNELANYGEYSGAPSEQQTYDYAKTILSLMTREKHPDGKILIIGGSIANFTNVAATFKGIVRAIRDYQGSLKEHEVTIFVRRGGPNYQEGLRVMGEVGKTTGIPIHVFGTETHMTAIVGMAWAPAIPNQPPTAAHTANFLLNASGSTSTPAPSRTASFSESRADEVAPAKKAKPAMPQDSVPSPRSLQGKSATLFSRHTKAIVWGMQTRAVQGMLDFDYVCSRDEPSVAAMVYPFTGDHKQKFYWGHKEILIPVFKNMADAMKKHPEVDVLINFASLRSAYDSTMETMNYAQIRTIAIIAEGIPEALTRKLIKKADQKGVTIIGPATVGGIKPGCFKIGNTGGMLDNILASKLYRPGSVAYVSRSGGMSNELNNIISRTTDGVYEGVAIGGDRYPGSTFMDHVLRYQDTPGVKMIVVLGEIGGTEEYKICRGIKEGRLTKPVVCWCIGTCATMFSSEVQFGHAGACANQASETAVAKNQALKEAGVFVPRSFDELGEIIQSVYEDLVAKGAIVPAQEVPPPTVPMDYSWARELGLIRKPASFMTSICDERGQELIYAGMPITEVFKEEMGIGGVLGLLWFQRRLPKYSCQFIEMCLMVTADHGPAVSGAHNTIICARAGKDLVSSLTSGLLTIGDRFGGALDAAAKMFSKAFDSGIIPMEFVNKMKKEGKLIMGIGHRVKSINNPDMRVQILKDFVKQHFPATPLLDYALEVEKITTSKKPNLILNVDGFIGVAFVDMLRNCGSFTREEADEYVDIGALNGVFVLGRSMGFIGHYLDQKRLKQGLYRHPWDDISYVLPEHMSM
How it was run: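 Purified rat ACL or recombinant human ACL was assayed by coupling oxaloacetate formation to malate dehydrogenase reduction with NADH. Buffer: Tris 100 mM pH 8.0, MgCl2 10 mM, KCl 10 mM, DTT 10 mM, plus ATP and NADH. CoA was 200 μM, and citrate was added to 100 μM (its Km) to start the reaction. A340 decrease was followed over 20 min. Ki came from fitting v = Vmax/(2 + [I]/Ki), assuming citrate-competitive inhibition.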

HepG2 [16] = assay: Percent control of ATP levels in human hepatoma cell line HepG2 at 10 uM concentration; format: functional; how it was run: as §1
HepG2 [17] = assay: Percent reduction of cholesterol synthesis in human hepatoma cell line HepG2 at 100 uM concentration; format: functional; design: scale not given: the % may be the effect or the level left; how it was run: as §2
HepG2 [18] = assay: Percent control of ATP levels in human hepatoma cell line HepG2 at 30 uM concentration; format: functional; how it was run: as §1

## CC(=O)OCOC(=O)CC(O)(CSCCCCCCc1ccc(Cl)cc1Cl)C(=O)OCOC(C)=O (stereo unspecified)
HepG2 [1]
  Control: 111%
HepG2 [2]
  Control: 100%
HepG2 [3]
  Control: 60%
HepG2 [4]
  Cholesterol synthesis (% of vehicle control): 13%
HepG2 [5]
  Fatty acid synthesis (% of vehicle control): 16%

## O=C(O)C[C@@](O)(C(=O)O)[C@H](O)C(=O)O
HepG2 [6]
  Control: 110%
HepG2 [7]
  Control: 79%
HepG2 [2]
  Control: 87%
HepG2 [8]
  Control: 40%
HepG2 [9]
  Control: 104%
HepG2 [4]
  Cholesterol synthesis (% of vehicle control): 15%
HepG2 [10]
  Control: 100%
HepG2 [5]
  Fatty acid synthesis (% of vehicle control): 57%
HepG2 [11]
  Control: 103%

## O=C(O)CC(O)(CSCCCCCc1ccc(Cl)cc1Cl)C(=O)O (stereo unspecified)
HepG2 [12]
  Control: 84%
HepG2 [13]
  Control: 104%
HepG2 [4]
  Cholesterol synthesis (% of vehicle control): 14%
HepG2 [14]
  Control: 96%
HepG2 [15]
  Control: 102%
ATP-citrate synthase
  pKi: 5.17
HepG2 [5]
  Fatty acid synthesis (% of vehicle control): 16%

## CCOC(=O)CC(O)(CSCCCCCCc1ccc(Cl)cc1Cl)C(=O)OCC (stereo unspecified)
HepG2 [2]
  Control: 6%
HepG2 [16]
  Control: 91%
HepG2 [17]
  Control: 3%
HepG2 [18]
  Control: 86%
HepG2 [10]
  Control: 81%
